Tests used:
HeLa = experiment: Antiproliferative activity against human HeLa cells after 2 days by MTT assay; format: functional, cell-based; details: 48 h
Method in brief: (§1)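 Cells (5×10^3 per well) in DMEM with 10% FBS, glucose, glutamine and antibiotics were exposed to serial dilutions (stocks in DMSO) for 2 days at 37 °C, 5% CO2. MTT was added for 3 h, formazan was dissolved in DMSO and absorbance read at 490 nm. Viability was taken as % of untreated cells. IC50 was read graphically from three independent experiments.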

MCF7 = experiment: Antiproliferative activity against human MCF7 cells after 2 days by MTT assay; format: functional, cell-based; details: MCF7, 48 h; method in brief: as §1
HEK293 = experiment: Antiproliferative activity against human HEK293 cells after 2 days by MTT assay; format: cell-based; details: HEK293, 48 h; method in brief: as §1
HT-29 [1] = experiment: Antiproliferative activity against human HT-29 cells after 2 days by MTT assay; format: functional, cell-based; details: HT-29, 48 h; method in brief: as §1
HT-29 [2] = experiment: Effect on VEGF gene expression in human HT-29 cells assessed as VEGF level at 5 nM after 48 hrs by RT-qPCR analysis; format: functional
Method in brief: (§2)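 HT-29 cells at 70–80% confluence were seeded at 1.5×10^5 per well and left 24 h, then treated 48 h, with DMSO as control. Total RNA was extracted and VEGF-A, c-Myc and hTERT were quantified by TaqMan qPCR, normalized to β-actin and to living cell number. Results are % expression versus control, at least three measurements.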

HT-29 [3] = experiment: Effect on hTERT gene expression in human HT-29 cells assessed as hTERT level at 5 nM after 48 hrs by RT-qPCR analysis; format: functional; method in brief: as §2
HT-29 [4] = experiment: Induction of apoptosis in human HT-29 cells assessed as necrotic cells at 5 nM after 48 hrs by Annexin V-FITC staining-based flow cytometric analysis (reference value: 2 +/- 6%); format: functional
HT-29 [5] = experiment: Induction of apoptosis in human HT-29 cells assessed as apoptotic cells at 5 nM after 48 hrs by Annexin V-FITC staining-based flow cytometric analysis (reference value: 13 +/- 3%); format: functional
HT-29 [6] = experiment: Effect on VEGFR2 protein expression in human HT-29 cells assessed as VEGFR2 level at 5 nM after 48 hrs by ELISA; format: functional
Method in brief: (§3)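 HT-29 cells (1.5×10^5 per well, 24 h pre-culture) were treated 48 h and washed in PBS. They were lysed in Tris pH 7.4 buffer with detergents, phosphatase inhibitors, PMSF and protease inhibitors. Lysates were adjusted to 200 µg/mL protein (Bradford) and total c-Myc or VEGFR-2 was measured by sandwich ELISA kit. Values are % of DMSO control, ≥3 measurements.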

HT-29 [7] = experiment: Effect on c-MYC gene expression in human HT-29 cells assessed as c-MYC level at 5 nM after 48 hrs by RT-qPCR analysis; format: functional; method in brief: as §2
HT-29 [8] = experiment: Effect on c-MYC protein expression in human HT-29 cells assessed as c-MYC level at 5 nM after 48 hrs by ELISA; format: functional; method in brief: as §3
HT-29 [9] = experiment: Effect on VEGF protein expression in human HT-29 cells assessed as secreted VEGF level in culture media at 5 nM after 48 hrs by ELISA
HT-29 [10] = experiment: Induction of apoptosis in human HT-29 cells assessed as viable cells at 5 nM after 48 hrs by Annexin V-FITC staining-based flow cytometric analysis (reference value: 82 +/- 1%); format: functional; details: HT-29, 48 h, read-out: Activity
HT-29 [11] = experiment: Induction of apoptosis in human HT-29 cells assessed as apoptotic cells at 25 nM after 48 hrs by Annexin V-FITC staining-based flow cytometric analysis (reference value: 13 +/- 3%); format: functional
HT-29 [12] = experiment: Induction of apoptosis in human HT-29 cells assessed as viable cells at 25 nM after 48 hrs by Annexin V-FITC staining-based flow cytometric analysis (reference value: 82 +/- 1%); format: functional; details: HT-29, 48 h, read-out: Activity
HT-29 [13] = experiment: Induction of apoptosis in human HT-29 cells assessed as necrotic cells at 25 nM after 48 hrs by Annexin V-FITC staining-based flow cytometric analysis (reference value: 2 +/- 6%); format: functional
HT-29 [14] = experiment: Induction of apoptosis in human HT-29 cells assessed as viable cells at 20 nM after 48 hrs by Annexin V-FITC staining-based flow cytometric analysis (reference value: 82 +/- 1%); format: functional; details: HT-29, 48 h, read-out: Activity
HT-29 [15] = experiment: Induction of apoptosis in human HT-29 cells assessed as apoptotic cells at 20 nM after 48 hrs by Annexin V-FITC staining-based flow cytometric analysis (reference value: 13 +/- 3%); format: functional
HT-29 [16] = experiment: Induction of apoptosis in human HT-29 cells assessed as necrotic cells at 20 nM after 48 hrs by Annexin V-FITC staining-based flow cytometric analysis (reference value: 2 +/- 6%); format: functional
HT-29 [17] = experiment: Effect on hTERT gene expression in human HT-29 cells assessed as hTERT level at 15 nM after 48 hrs by RT-qPCR analysis; format: functional; method in brief: as §2
HT-29 [18] = experiment: Effect on c-MYC protein expression in human HT-29 cells assessed as c-MYC level at 15 nM after 48 hrs by ELISA; format: functional; method in brief: as §3
HT-29 [19] = experiment: Effect on VEGF gene expression in human HT-29 cells assessed as VEGF level at 15 nM after 48 hrs by RT-qPCR analysis; format: functional; method in brief: as §2
HT-29 [20] = experiment: Effect on c-MYC gene expression in human HT-29 cells assessed as c-MYC level at 15 nM after 48 hrs by RT-qPCR analysis; format: functional; method in brief: as §2
HT-29 [21] = experiment: Induction of apoptosis in human HT-29 cells assessed as apoptotic cells at 15 nM after 48 hrs by Annexin V-FITC staining-based flow cytometric analysis (reference value: 13 +/- 3%); format: functional
HT-29 [22] = experiment: Effect on VEGF protein expression in human HT-29 cells assessed as secreted VEGF level in culture media at 15 nM after 48 hrs by ELISA
HT-29 [23] = experiment: Effect on VEGFR2 protein expression in human HT-29 cells assessed as VEGFR2 level at 15 nM after 48 hrs by ELISA; format: functional; method in brief: as §3
HT-29 [24] = experiment: Induction of apoptosis in human HT-29 cells assessed as necrotic cells at 15 nM after 48 hrs by Annexin V-FITC staining-based flow cytometric analysis (reference value: 2 +/- 6%); format: functional
HT-29 [25] = experiment: Induction of apoptosis in human HT-29 cells assessed as viable cells at 15 nM after 48 hrs by Annexin V-FITC staining-based flow cytometric analysis (reference value: 82 +/- 1%); format: functional; details: HT-29, 48 h, read-out: Activity

Compound	IC50 (HeLa) [nM]	IC50 (MCF7) [nM]	IC50 (HT-29 [1]) [nM]	IC50 (HEK293) [nM]	further results
COc1cc2c(c(OC)c1OC)-c1ccc(OC)c(=O)cc1[C@@H](NC(=O)NC1CCCCC1)CC2	87	89	37	98	
COc1cc2c(c(OC)c1OC)-c1ccc(OC)c(=O)cc1[C@@H](NC(=O)Nc1ccccc1C)CC2	32	119	26	44	Activity (HT-29 [11]): 34%; viability at 0.025 µM (HT-29 [12]): 64%; Activity (HT-29 [13]): 2%
COc1cc2c(c(OC)c1OC)-c1ccc(OC)c(=O)cc1[C@@H](NC(=O)Nc1cccc3ccccc13)CC2	16	17	11.1	9	
COc1cc2c(c(OC)c1OC)-c1ccc(OC)c(=O)cc1[C@@H](NC(=O)Nc1cc(C(F)(F)F)cc(C(F)(F)F)c1)CC2	1700	1800	2600	1500	viability at 0.02 µM (HT-29 [14]): 96%; Activity (HT-29 [15]): 4%; Activity (HT-29 [16]): 1%
COc1cc2c(c(OC)c1OC)-c1ccc(OC)c(=O)cc1[C@@H](NC(=O)Nc1ccc(F)cc1C)CC2	21	10	14	65	Activity (HT-29 [17]): 68%; Activity (HT-29 [18]): 110%; Activity (HT-29 [19]): 63%; Activity (HT-29 [20]): 65%; Activity (HT-29 [21]): 26%; Activity (HT-29 [22]): 90%; Activity (HT-29 [23]): 62%; Activity (HT-29 [24]): 1%; viability at 0.015 µM (HT-29 [25]): 73%
COc1cc2c(c(OC)c1OC)-c1ccc(OC)c(=O)cc1[C@@H](NC(=O)Nc1ccc(C(F)(F)F)cc1Cl)CC2	220	200	190	220	
COc1cc2c(c(OC)c1OC)-c1ccc(OC)c(=O)cc1[C@@H](NC(=O)Nc1c(F)cccc1F)CC2	18	42	25	46	Activity (HT-29 [17]): 36%; Activity (HT-29 [18]): 42%; Activity (HT-29 [19]): 38%; Activity (HT-29 [20]): 88%; Activity (HT-29 [21]): 12%; Activity (HT-29 [22]): 11%; Activity (HT-29 [23]): 35%; Activity (HT-29 [24]): 1%; viability at 0.015 µM (HT-29 [25]): 87%

Further compounds by falling IC50 (HeLa), results first:

IC50 (HeLa) [nM]	IC50 (MCF7) [nM]	IC50 (HT-29 [1]) [nM]	Compound	IC50 (HEK293) [nM]	further results
16	20	10	COc1cc2c(c(OC)c1OC)-c1ccc(OC)c(=O)cc1[C@@H](NC(=O)Nc1cc(F)cc(F)c1)CC2	10	
12	12	11	COc1cc2c(c(OC)c1OC)-c1ccc(OC)c(=O)cc1[C@@H](NC(=O)Nc1ccccc1)CC2	10	
8	370	4.3	COc1cc2c(c(OC)c1OC)-c1ccc(OC)c(=O)cc1[C@@H](NC(=O)Nc1cccc(Cl)c1)CC2	4.6	Activity (HT-29 [2]): 95%; Activity (HT-29 [3]): 90%; Activity (HT-29 [4]): 1%; Activity (HT-29 [5]): 37%; Activity (HT-29 [6]): 15%; Activity (HT-29 [7]): 104%; Activity (HT-29 [8]): 87%; Activity (HT-29 [9]): 114%; viability at 0.005 µM (HT-29 [10]): 62%
3	4.4	3.8	COc1cc2c(c(OC)c1OC)-c1ccc(OC)c(=O)cc1[C@@H](NC(=O)Nc1ccccc1OC(F)(F)F)CC2	5	

From ChEMBL document CHEMBL4229380, “Arylureas derived from colchicine: Enhancement of colchicine oncogene downregulation activity” (Eur J Med Chem, 2018)
